What was measured:
[1] = Oral absorption expressed as peak plasma conc (Cmax) after oral dosing of 50 mg/kg in rat; format: ADME, organism-based; design: dose 50 mg/kg, route oral
Method in brief: (§1)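 Rats given compound orally at 50 mg/kg. Serial 200 μL blood samples drawn from the tail vein into heparin-coated microhematocrit tubes at selected times. Red cells removed at once by centrifugation; plasma stored at -80 °C, proteins precipitated with acetonitrile, drug measured by HPLC. Absorption reported as peak plasma concentration (Cmax) and AUC extrapolated to infinity.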

[2] = Oral absorption expressed as Area under curve was determined; format: ADME; design: concentration or dose not given beside the values; method in brief: as §1
[3] = molecular target: Endothelin receptor, ET-A/ET-B (Homo sapiens) (UniProt P24530+P25101); assay: Relative affinity for human ETA over ETB receptors.; format: protein assay
Chain of Endothelin receptor, ET-A/ET-B (Homo sapiens) (P24530 whole entry, looked up, one chain of several): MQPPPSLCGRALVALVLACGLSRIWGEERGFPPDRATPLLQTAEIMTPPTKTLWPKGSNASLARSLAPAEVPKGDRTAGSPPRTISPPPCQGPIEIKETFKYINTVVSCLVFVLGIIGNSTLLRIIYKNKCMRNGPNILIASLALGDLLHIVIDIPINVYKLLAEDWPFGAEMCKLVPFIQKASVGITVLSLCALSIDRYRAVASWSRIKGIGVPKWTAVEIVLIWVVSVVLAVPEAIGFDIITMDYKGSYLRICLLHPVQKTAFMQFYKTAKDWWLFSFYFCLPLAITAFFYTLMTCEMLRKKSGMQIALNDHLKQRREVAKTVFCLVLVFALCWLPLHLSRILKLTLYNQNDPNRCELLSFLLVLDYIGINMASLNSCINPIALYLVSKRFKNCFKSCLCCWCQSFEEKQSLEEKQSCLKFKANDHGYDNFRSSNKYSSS

[4] = Oral bioavailability in rat; format: ADME, organism-based; conditions: in vivo
Endothelin-1 receptor = molecular target: T1, Endothelin-1 receptor (Homo sapiens, UniProt P25101); assay: Inhibitory concentration was determined against selective Endothelin A receptor
T1 sequence (P25101 whole entry): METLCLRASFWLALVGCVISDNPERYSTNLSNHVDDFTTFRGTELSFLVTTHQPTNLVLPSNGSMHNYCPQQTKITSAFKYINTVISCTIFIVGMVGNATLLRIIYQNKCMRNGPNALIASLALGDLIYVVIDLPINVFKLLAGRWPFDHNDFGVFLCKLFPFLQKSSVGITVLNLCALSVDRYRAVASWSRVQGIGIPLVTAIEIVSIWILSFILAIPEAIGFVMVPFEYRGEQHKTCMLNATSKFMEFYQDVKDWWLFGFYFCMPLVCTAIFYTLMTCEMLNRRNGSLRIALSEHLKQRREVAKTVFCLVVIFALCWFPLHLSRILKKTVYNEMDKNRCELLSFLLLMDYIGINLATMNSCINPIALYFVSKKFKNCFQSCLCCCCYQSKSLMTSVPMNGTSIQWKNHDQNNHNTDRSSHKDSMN

[5] = Oral bioavailability was evaluated in cat.; format: ADME, organism-based, Felis catus; conditions: in vivo
[6] = Oral bioavailability was evaluated in dog.; format: ADME, organism-based, Canis lupus familiaris; conditions: in vivo
[7] = Half life period in plasma was determined; format: ADME, cell-free

Compound	Cmax [1]	AUC [2]	Selectivity [3]	bioavailability [4]	IC50 (Endothelin-1 receptor)	bioavailability [5]	bioavailability [6]	half-life [7]
Cc1cc(C)c(NC(=O)c2sccc2S(=O)(=O)Nc2onc(C)c2Cl)c(C)c1CC#N	42000 ng/mL	59.9 µg·h/mL	32900	–	–	–	–	–
Cc1noc(NS(=O)(=O)c2ccsc2C(=O)Nc2cc3c(cc2C#N)OCO3)c1Cl	–	–	12000	8%	–	–	–	–
Cc1cc(C)c(NC(=O)c2sccc2S(=O)(=O)Nc2onc(C)c2Cl)c(C)c1O	48200 ng/mL	118 µg·h/mL	10900	–	0.19 nM	–	–	–
Cc1noc(NS(=O)(=O)c2ccsc2C(=O)Nc2ccc3c(c2)OCO3)c1Br	–	–	500	–	–	–	–	–
Cc1cc(C)c(NC(=O)c2sccc2S(=O)(=O)Nc2onc(C)c2Cl)c(C(=O)C(C)C)c1	59200 ng/mL	298 µg·h/mL	14000	–	0.12 nM	–	–	–
CC(=O)c1cc(C)cc(C)c1NC(=O)c1sccc1S(=O)(=O)Nc1onc(C)c1Cl	57600 ng/mL	272 µg·h/mL	442000	25%	0.04 nM	42%	70%	240 min
Cc1cc(C)c(CC(=O)c2sccc2S(=O)(=O)Nc2onc(C)c2Cl)c(C)c1O	2600 ng/mL	15.8 µg·h/mL	10800	–	0.14 nM	–	–	–
CCc1cc(C)cc(C)c1NC(=O)c1sccc1S(=O)(=O)Nc1onc(C)c1Cl	21800 ng/mL	47 µg·h/mL	–	–	0.43 nM	–	–	–
Cc1cc(C)c(NC(=O)c2sccc2S(=O)(=O)Nc2onc(C)c2Cl)c(C)c1	35900 ng/mL	103 µg·h/mL	7000	–	0.17 nM	–	–	–
Cc1cc2c(cc1CC(=O)c1sccc1S(=O)(=O)Nc1onc(C)c1C)OCO2	–	–	10000	~100%	–	–	–	–
Cc1cc(C)c(NC(=O)c2sccc2S(=O)(=O)Nc2noc(C)c2Cl)c(C)c1CC#N	53900 ng/mL	171 µg·h/mL	8500	–	0.1 nM	–	–	–
CC(=O)c1cc2c(cc1NC(=O)c1sccc1S(=O)(=O)Nc1onc(C)c1Cl)OCO2	–	–	3000	27%	–	–	–	–
Cc1cc2c(cc1CC(=O)c1sccc1S(=O)(=O)Nc1onc(C)c1Cl)OCO2	–	–	7000	–	–	–	–	–
Cc1cc(C)c(NC(=O)c2sccc2S(=O)(=O)Nc2onc(C)c2C)c(C)c1CC#N	13000 ng/mL	45.8 µg·h/mL	14600	–	0.17 nM	–	–	–
Cc1noc(NS(=O)(=O)c2ccsc2C(=O)Cc2ccc3c(c2)OCO3)c1Cl	–	–	300	–	–	–	–	–
Cc1ccc(NC(=O)c2sccc2S(=O)(=O)Nc2onc(C)c2Cl)cc1	–	–	940	–	–	–	–	–
